Compound activity (PubChem BioAssay)
Compounds with a hit are over-represented: about 2.3% of the library has one in this group of screens.
Yeast superoxide = yeast age-related superoxide inhibition as caloric restriction mimetic; S. cerevisiae aged cells, superoxide DHE fluorescence; hits give low values; superoxide response (% of plate mean), % at 10 µM; hit rate 0.18% among 330,000; AID 2690;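 active means superoxide response under a set limit, about three screen SD below normal, cut at about 65% in these data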;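 further: yeast aged for seven days with compound at 30 °C before DHE staining; 100% = average MFI of all compound-treated wells on the plate with controls excluded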
TRPC6 activator = activates the mouse TRPC6 cation channel. Q61143. HEK293-TRPC6 membrane potential dye fluorescence; hits give high values. B-score at 10 µM. hit rate 0.13% among 310,000;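 active means B-score of the integrated fluorescence ratio above library mean plus 3 SD, and starting fluorescence ratio within library mean plus 5 SD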;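 further: higher score means more depolarization so channel activation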
TRPC4 potent = allosterically enhances the mouse TRPC4 cation channel. HEK293 TRPC4beta/mu-opioid, DAMGO EC20, Fluo-4 Ca2+ flux; hits give high values. AID 2227. hit rate 0.42% among 310,000. B-score at 10 µM. Q9QUQ5;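 active means B-score of calcium response area above 5 SD of library B-scores, with initial fluorescence ratio within 5 SD of library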;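 further: B-score of integrated fluorescence ratio over time as area under calcium response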
Target sequence (Q9QUQ5 whole entry, looked up): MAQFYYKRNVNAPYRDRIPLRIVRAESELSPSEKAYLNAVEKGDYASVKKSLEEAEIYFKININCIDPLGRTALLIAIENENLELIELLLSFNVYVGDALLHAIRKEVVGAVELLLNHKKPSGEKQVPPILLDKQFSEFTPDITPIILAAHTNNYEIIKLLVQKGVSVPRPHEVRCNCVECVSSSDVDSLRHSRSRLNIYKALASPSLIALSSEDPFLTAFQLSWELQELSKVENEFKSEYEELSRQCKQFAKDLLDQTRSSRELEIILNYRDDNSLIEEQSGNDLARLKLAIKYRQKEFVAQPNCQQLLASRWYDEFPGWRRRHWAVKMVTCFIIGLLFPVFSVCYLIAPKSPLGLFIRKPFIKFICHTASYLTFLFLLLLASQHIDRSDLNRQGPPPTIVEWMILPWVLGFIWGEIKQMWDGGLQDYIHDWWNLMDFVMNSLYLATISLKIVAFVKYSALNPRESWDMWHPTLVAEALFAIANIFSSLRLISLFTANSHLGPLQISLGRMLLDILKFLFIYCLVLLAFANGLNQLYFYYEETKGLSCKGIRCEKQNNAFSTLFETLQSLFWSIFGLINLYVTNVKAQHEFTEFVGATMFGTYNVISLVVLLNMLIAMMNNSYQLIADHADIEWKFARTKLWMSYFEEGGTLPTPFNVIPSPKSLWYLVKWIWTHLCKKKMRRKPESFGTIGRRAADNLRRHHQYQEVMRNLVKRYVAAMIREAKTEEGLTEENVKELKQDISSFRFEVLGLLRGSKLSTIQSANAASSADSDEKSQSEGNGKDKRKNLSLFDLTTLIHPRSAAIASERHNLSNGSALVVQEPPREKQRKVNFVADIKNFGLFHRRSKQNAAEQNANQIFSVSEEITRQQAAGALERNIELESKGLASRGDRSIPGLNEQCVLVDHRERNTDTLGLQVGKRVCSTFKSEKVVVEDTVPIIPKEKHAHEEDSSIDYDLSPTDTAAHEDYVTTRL
TRPC4 block = blocks the mouse TRPC4 cation channel | Q9QUQ5 | HEK293 TRPC4beta/mu-opioid, DAMGO-evoked Fluo4 calcium flux; hits give low values | B-score at 10 µM | hit rate 0.39% among 300,000;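 active means B-score over 3 SD under the library average, no early fluorescence shift, positive overall ratio signal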
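material = TRPC4beta/mu-opioid receptor HEK293 cell line | probe or stimulus = sequential submaximal and maximal DAMGO stimulation | compound dosing = one concentration per compound | measured by = Fluo4 Ca2+ flux fluorescence | evaluation = integrated fluorescence ratio relative to baseline, converted to per-well B score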
TRPC6 inhibitor = blocks the mouse TRPC6 cation channel; Q61143; HEK293-TRPC6, membrane potential dye, ACh-evoked depolarization; hits give low values; B-score at 10 µM; hit rate 1.1% among 310,000; AID 2553;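 active means B-score under library mean minus 3 SD, initial fluorescence not abnormally high, positive integrated signal ratio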;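 further: B-score derived from integrated fluorescence ratio over the kinetic read; more negative B-score means stronger inhibition of depolarization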
TRPC4 agonist = opens the mouse TRPC4 cation channel. HEK293 TRPC4beta/mu-opioid, Fluo4 calcium fluorescence; hits give high values. B-score at 10 µM. hit rate 0.49% among 310,000;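 active means B-score above 5 SD of library B-scores, and initial fluorescence ratio not above library mean plus 5 SD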;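 further: positive B-score marks a calcium rise read as TRPC4 activation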
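Assay system: HEK293 cells stably co-expressing mouse TRPC4beta and mu-opioid receptor / Timing: Fluo4 dye loading 45 min at room temperature, 110 s recording / Signal: Fluo4 calcium-sensitive dye fluorescence, kinetic, 1 Hz baseline / Read-out: integrated baseline-normalised fluorescence ratio, converted to per-well B score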
TRPC4 sel inh 2 = mouse TRPC4 off-target activity of TRPC6 inhibitors, second screen; shares compounds with TRPC6 inhibitor; HEK293 TRPC4/MOR, membrane potential dye fluorescence; channel activated by saturating DAMGO dose; inhibition, % at 10 µM; hit rate 42% among 920;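 active means compounds whose fluorescence signal differed from control wells by over 3 SD, either direction, in both duplicate plates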
TRPC4 spec = mouse TRPC4 off-target activity of TRPC6 inhibitors; shares compounds with TRPC6 inhibitor; HEK293 TRPC4/mu-opioid, membrane potential fluorescence; activity change, negative = inhibition, % at 10 µM; hit rate 61% among 920;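 active means rise or fall in signal beyond 3 SD of buffer-only wells in both replicate plates, either sign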;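 further: integrated kinetic ratio of fluorescence range over baseline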
HEK293 MPD ctr 2-1 = second check of TRPC6 inhibitor effects in parental HEK293 cells; signal change vs control, % at 10 µM; parental HEK293 membrane potential dye fluorescence; maximal acetylcholine challenge after compound addition; hit rate 31% among 920; shares compounds with TRPC6 inhibitor;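 active means membrane potential signal moving either way by over 3 SD of the maximum-effect control, in both duplicate plates, meaning non-specific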
HEK293 MPD ctr-1 = checks TRPC6 inhibitor effects in parental HEK293 cells. shares compounds with TRPC6 inhibitor. parental HEK293 membrane potential dye fluorescence. membrane potential signal change, % at 10 µM. hit rate 60% among 920;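 active means membrane potential signal shifting up or down by more than 3 SD of buffer-only wells, on both duplicate plates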
HEK293 MPD ctr-2 = checks TRPC6 modulator effects in parental HEK293 cells. shares compounds with TRPC6 inhibitor. membrane potential dye fluorescence. membrane potential signal change, % at 10 µM. hit rate 51% among 2,400. AID 488924;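 active means membrane potential signal moves up or down beyond 5 SD from buffer-only wells, on both duplicate plates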
HEK293 MPD ctr 2-2 = second counter-screen for TRPC6 modulators: effect in parental HEK293 cells; shares compounds with TRPC6 inhibitor; membrane potential dye fluorescence; after compound, maximal acetylcholine stimulation; inhibition, % at 10 µM; hit rate 14% among 2,400;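 active means membrane potential signal drops by more than 5 SD from the mean control signal, in both duplicate plates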;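 further: plate controls were acetylcholine ECmax control wells for no effect and buffer only wells for full effect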
TRPC4 ctr mod = selectivity of TRPC6 modulators against mouse TRPC4. shares compounds with TRPC6 inhibitor. HEK293 TRPC4/mu-opioid, membrane potential fluorescence. percent change from control (negative = decrease, positive = increase), % at 10 µM. hit rate 69% among 2,400. AID 488927;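 active means membrane potential signal moved up or down beyond 5 SD of buffer control wells, in both duplicate plates, actives on both sides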;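 further: plate controls were assay buffer wells for no effect and DAMGO maximal-effect wells for full effect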
TRPC4 ctr inh 2 = second selectivity test of TRPC6 modulators against mouse TRPC4; shares compounds with TRPC6 inhibitor; HEK293 TRPC4/mu-opioid, membrane potential dye fluorescence; stimulated with maximal-effect DAMGO; inhibition, % at 10 µM; hit rate 55% among 2,400; AID 488928;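 active means drop in membrane potential signal beyond 5 SD of the control wells in both duplicate plates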;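 further: TRPC4 counter screen for TRPC6 hits run under conditions tuned for TRPC6 not TRPC4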
TRPC6 block conf = confirmation of mouse TRPC6 inhibitors; HEK293-TRPC6, membrane potential dye, ACh-evoked depolarization; shares compounds with TRPC6 inhibitor; AID 488960; hit rate 43% among 3,300; inhibition, % at 10 µM;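 active means fluorescence ratio falls more than 5 SD below the full-stimulation control mean, in both duplicate runs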;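 further: integrated fluorescence ratio of peak minus minimum over baseline after agonist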
TRPC6 act confirm = mouse TRPC6 activator confirmation; activation, % at 10 µM; HEK293-TRPC6 membrane potential dye fluorescence, FDSS; hit rate 11% among 2,800; shares compounds with TRPC6 inhibitor;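 active means ratio signal rise beyond 5 SD above unstimulated control wells' mean, seen in both duplicate runs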;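 further: plate controls were buffer EC0 wells for no effect and acetylcholine ECmax response for full effect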
The depositor's hits bear a star; i = inactive; nt = not tested or not shown; + = active, no number.

SMILES	Yeast superoxide	TRPC6 activator	TRPC4 potent	TRPC4 block	TRPC6 inhibitor	TRPC4 agonist	HEK293 MPD ctr-2	HEK293 MPD ctr 2-2	TRPC4 ctr mod	TRPC4 ctr inh 2	TRPC6 block conf	TRPC6 act confirm	others
CCOC(=O)C1(CC2CCCCO2)CCN(S(=O)(=O)c2ccccc2)CC1 (stereo not given)	91.0	i	i	i	i	i	nt	nt	nt	nt	nt	nt
O=C(COC(=O)/C=C/c1ccc(F)cc1)Nc1ccccc1-c1ccccc1	94.1	i	i	i	i	i	nt	nt	nt	nt	nt	nt
CN(C)CCN(C(=O)C1=COCCO1)c1nc2ccc(F)cc2s1	93.6	i	i	i	-6.96*	i	-139.0%*	i	-30.0%*	39.5%*	i	i
COc1ccccc1NS(=O)(=O)c1ccccc1C#N	124.9	i	i	i	i	i	nt	nt	nt	nt	nt	nt
COc1cccc2c3c(c(C)nc12)CC(C)O3 (stereo not given)	84.9	i	i	i	-6.15*	i	-145.5%*	i	-17.5%*	41.0%*	i	i
O=C(NC1CCCCC1)C(c1ccccc1)N(Cc1ccco1)C(=O)Cn1cnc2ccccc21 (stereo not given)	nt	17*	i	i	i	i	277.0%*	i	119.0%*	i	i	109.0%*
O=C(CN1CCCC1)N1c2ccccc2Sc2ccc(C(F)(F)F)cc21	108.8	i	i	i	-5.57*	i	i	i	12.0%*	i	53.0%*	nt
COc1cccc(N2CCc3c(C)nc4ccc(Cl)cc4c32)c1	96.5	i	i	i	-6.21*	i	i	58.0%*	i	88.5%*	62.0%*	i
CN(C)C(CNc1ccc(S(C)(=O)=O)cc1[N+](=O)[O-])c1ccccc1 (stereo not given)	96.3	i	i	i	i	i	nt	nt	nt	nt	nt	nt
Cc1ccc(CNC(=O)Cn2ncn3cccc3c2=O)cc1	124.0	i	i	i	i	i	nt	nt	nt	nt	nt	nt
COCCNc1c(-c2cc3ccc(C)c(C)c3[nH]c2=O)nc2ccccn12	104.1	i	i	i	-5.08*	i	i	i	i	i	i	i
CN(C)CCNS(=O)(=O)c1ccc(N2CCc3ccccc32)c([N+](=O)[O-])c1	131.8	i	i	i	-7.17*	i	-129.0%*	i	-28.0%*	73.0%*	60.0%*	i
Cc1ccc(-c2nc(SCC(=O)c3c(N)n(C)c(=O)n(C)c3=O)n[nH]2)cc1	92.3	i	i	i	-5.11*	i	i	i	i	i	i	i
Cc1ccc(Sc2c([N+](=O)[O-])c(C)nn2C)cc1	91.2	i	i	i	-8.32*	i	nt	nt	nt	nt	84.7%*	i	TRPC4 sel inh 2=i;TRPC4 spec=i;HEK293 MPD ctr 2-1=-4.0%*;HEK293 MPD ctr-1=i
Cc1cccc(OCC(O)Cn2c(=N)n(Cc3ccccc3)c3ccccc32)c1 (stereo not given)	91.6	i	i	i	-5.67*	55*	145.0%*	i	68.0%*	111.5%*	49.5%*	nt
C[C@H]1CN=C(N(C)C)N1CCCC1CCCC1	104.0	nt	nt	nt	nt	nt	nt	nt	nt	nt	nt	nt
O=C(Nc1cc2c3c(c1)C1CCCC1CN3CC1CCCC21)c1ccccc1 (stereo not given)	95.2	i	i	i	-5.86*	i	-70.0%*	i	-16.5%*	i	i	i
CCOc1ccc(-c2nnc(-c3ccccc3)n2-c2ccccc2)cc1	96.6	i	i	i	i	i	nt	nt	nt	nt	nt	nt
O=C(COc1ccc2c3c(c(=O)oc2c1)CCC3)NCc1ccccn1	100.3	i	i	i	-6.13*	i	i	i	i	i	i	i
O=C(c1ccc2c3c(cccc13)CC2)C1CCCN(C(=O)c2cccnc2)C1 (stereo not given)	120.8	i	i	i	i	i	nt	nt	nt	nt	nt	nt
COc1ccc(C2N(c3ccccc3)C(=S)N3CCCN23)cc1 (stereo not given)	99.5	i	i	i	i	i	nt	nt	nt	nt	nt	nt
COCCCNC(=S)Nc1ccc2nc(N3CCOCC3)cc(C)c2c1	103.8	i	i	i	i	i	nt	nt	nt	nt	nt	nt
c1cnc2ccc(C(c3nnnn3C3CCCCC3)N3CCCCC3)cc2c1 (stereo not given)	104.8	i	i	i	-5.91*	i	149.0%*	i	35.0%*	30.5%*	53.5%*	nt
COc1ccc2ncc(S(=O)(=O)c3ccccc3)c(N3CCN(c4ccccc4)CC3)c2c1	104.1	i	i	i	i	i	nt	nt	nt	nt	nt	nt
COc1ccc(S(=O)(=O)NNC(=O)Cc2csc(C)n2)cc1[N+](=O)[O-]	106.6	i	i	i	i	i	nt	nt	nt	nt	nt	nt
CCOC(=O)N1CCN(Cc2ccc3c(c2)OCO3)CC1	111.7	i	i	i	i	i	nt	nt	nt	nt	nt	nt
